ChEMBL document CHEMBL5096231, “Covalently Conjugated NOD2/TLR7 Agonists Are Potent and Versatile Immune Potentiators” (J Med Chem, 2022)
Calls of active or inactive are those of the source. The calls are words filed in the database; no cut-off is given here.

Columns and labels:
[1] = Induction of activation of human CD56+ CD3- NK cells co-cultured with human PBMC cells assessed as increase in CD107a expression at 1 uM incubated for 24 hrs by flow cytometry analysis (reference value: 1.5%); type: functional, Natural killer cell
[2] = (§1) Induction of mouse ovalbumin specific CD4+ T cell activation assessed as increase in CD25 expression at 1 uM preincubated for 18 hrs with mouse BDMC cells in presence of ovalbumin followed by washout and further coincubated with CD4+ T cells and measured after 72 hrs by flow cytometry analysis (reference value: 10.9%); type: functional, CD4+ve Th
Procedure, shortened: (§2)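 C57BL/6 BMDCs (GM-CSF 7 days, >90% CD11c+) pulsed 18 h with 1 μM compound, LPS 1 μg/mL or 0.1% DMSO plus OVA 50 μg/mL, washed. 1 × 10^4 BMDCs cocultured 72 h with 5 × 10^4 CFSE-labelled OT-II CD4+ or OT-I CD8+ T cells. Flow: live Thy1.2+ CD4+ or CD8+ cells scored as CD25+ CFSElow. Duplicates of two experiments.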

[3] = Induction of activation of human CD56+ CD3- NK cells co-cultured with human PBMC cells assessed as increase in IFN-gamma expression at 1 uM incubated for 24 hrs by flow cytometry analysis (reference value: 0.04%); type: functional, Natural killer cell
[4] = Induction of activation of human CD56+ CD3- NK cells co-cultured with human PBMC cells assessed as increase in CD69 expression at 1 uM incubated for 24 hrs by flow cytometry analysis (reference value: 2.7%); type: functional, Natural killer cell
[5] = Cytotoxicity against mouse RAW-Blue cells assessed as reduction in metabolic activity at 10 uM incubated for 18 hrs by MTS assay; type: toxicity, cell-based
Procedure, shortened: (§3)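 Cells (HEK-Blue NOD2, RAW-Blue or freshly isolated human PBMCs) seeded in duplicate and exposed to 10 μM compound or 0.1% DMSO vehicle for 18 h at 37 °C, 5% CO2. Metabolic activity then measured by CellTiter 96 AQueous One (MTS) assay.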

[6] = Cytotoxicity against HEK-Blue hNOD2 cells assessed as reduction in metabolic activity at 10 uM incubated for 18 hrs by MTS assay; type: toxicity, cell-based; details: human, hek-blue hnod2, 18 h; procedure, shortened: as §3
[7] = Cytotoxicity against human PBMC cells assessed as reduction in metabolic activity at 10 uM incubated for 18 hrs by MTS assay; type: toxicity, cell-based; procedure, shortened: as §3
[8] = as §1, with “specific CD8-positive” for “specific CD4+”, “value: 12.6%)” for “value: 10.9%)”; type: functional; procedure, shortened: as §2
[9] = test system: CD4+ve Th; assay: Induction of mouse ovalbumin specific CD4+ T cell activation assessed as increase in TNF expression at 1 uM preincubated for 18 hrs with mouse BDMC cells in presence of ovalbumin followed by washout and further coincubated with CD4+ T cells and measured after 72 hrs; type: functional, cell-based
Procedure, shortened: (§4)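 Supernatants taken after the 72 h coculture of washed BMDCs (18 h pretreatment with 1 μM compound, LPS 1 μg/mL or vehicle, plus OVA 50 μg/mL) with OT-II CD4+ or OT-I CD8+ T cells. Cytokines measured by mouse Th1/Th2/Th17 cytometric bead array. Duplicates of two independent experiments, mean ± SEM.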

[10] = test system: PBMC; assay: Upregulation of IL-26 gene transcription in human PBMC cells at 1 uM incubated for 18 hrs by KEGG analysis; type: functional, cell-based
Procedure, shortened: (§5)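 PBMCs from three donors (2 × 10^6 cells/mL) exposed to 1 μM compound or 0.1% DMSO for 18 h at 37 °C. mRNA isolated, amplified, sequenced. DESeq2 differential expression, FDR <0.05 and fold change >2 or <0.5 versus vehicle; gene lists used for Metascape/KEGG enrichment.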

[11] = test system: PBMC; assay: Upregulation of IL-17F gene transcription in human PBMC cells at 1 uM incubated for 18 hrs by KEGG analysis; type: functional, cell-based; procedure, shortened: as §5
[12] = test system: CD8-positive T cell; assay: Induction of mouse ovalbumin specific CD8-positive T cell activation assessed as increase in IFN-gamma expression at 1 uM preincubated for 18 hrs with mouse BDMC cells in presence of ovalbumin followed by washout and further coincubated […] and measured after 72 hrs; type: functional, cell-based; procedure, shortened: as §4
[13] = test system: CD8-positive T cell; assay: Induction of mouse ovalbumin specific CD8-positive T cell activation assessed as increase in IL-6 expression at 1 uM preincubated for 18 hrs with mouse BDMC cells in presence of ovalbumin followed by washout and further coincubated with CD4+ T cells and measured after 72 hrs; type: functional, cell-based; procedure, shortened: as §4
[14] = test system: PBMC; assay: Upregulation of CXCL10 gene transcription in human PBMC cells at 1 uM incubated for 18 hrs by KEGG analysis; type: functional, cell-based; procedure, shortened: as §5
[15] = test system: PBMC; assay: Upregulation of IL12B gene transcription in human PBMC cells at 1 uM incubated for 18 hrs by KEGG analysis; type: functional, cell-based; procedure, shortened: as §5
[16] = test system: PBMC; assay: Immunostimulatory activity in human PBMC cells assessed as increase in IL12p70 production at 1 uM incubated for 18 hrs by flow cytometry analysis; type: functional, cell-based
Procedure, shortened: (§6)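 PBMCs at 1 × 10^6 cells/mL treated with compound (1 μM), LPS (1 μg/mL) or 0.1% DMSO vehicle; cell-free supernatants collected after 18 h at 37 °C, 5% CO2. Cytokines quantified by human inflammatory cytokine bead array on flow cytometry with recombinant standard curves. Four independent experiments, mean ± SEM.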

[17] = test system: PBMC; assay: Immunostimulatory activity in human PBMC cells assessed as increase in TNF production at 1 uM incubated for 18 hrs by flow cytometry analysis; type: functional, cell-based; procedure, shortened: as §6
[18] = test system: PBMC; assay: Upregulation of CXCL9 gene transcription in human PBMC cells at 1 uM incubated for 18 hrs by KEGG analysis; type: functional, cell-based; procedure, shortened: as §5
[19] = test system: CD4+ve Th; assay: Induction of mouse ovalbumin specific CD4+ T cell activation assessed as increase in IFN-gamma expression at 1 uM preincubated for 18 hrs with mouse BDMC cells in presence of ovalbumin followed by washout and further coincubated with CD4+ T cells and measured after 72 hrs; type: functional, cell-based; procedure, shortened: as §4
[20] = test system: Mus musculus; assay: Immuno-adjuvant activity in NIH/OlaHsd mouse assessed as increase in ovalbumin specific Th2 associated IgG1 production in sera at 50 ug, sc administered on day 0 and as booster dose on day 21 and 28 measured 7 days post last dose by ELISA; type: functional, organism-based; details: dose 50.0 µg, time 35.0 day
[21] = test system: K562; assay: Cytotoxicity against human K562 cells cocultured with human PBMC cells assessed as inhibition of cell proliferation at 0.01 to 1 uM incubated with PBMC cells for 18 hrs followed by co-incubation with K562 cells for 4 hrs by SYTOX blue staining based flow cytometric analysis; type: functional; details: dose 0.01-1 µM
Procedure, shortened: (§7)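 Human PBMCs (Ficoll-isolated, healthy donors) pretreated 18 h in duplicate with compound (1 nM–1 μM) or 0.1% DMSO. CFSE-labelled K562 or MEC1 target cells then added, effector:target 40:1, 4 h at 37 °C. Sytox blue staining, flow cytometry; CFSE+Sytox+ cells counted as dead. Expressed relative to vehicle; three independent experiments, mean ± SEM.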

[22] = test system: PBMC; assay: Upregulation of IL-17A gene transcription in human PBMC cells at 1 uM incubated for 18 hrs by KEGG analysis; type: functional, cell-based; procedure, shortened: as §5
[23] = test system: CD4+ve Th; assay: Induction of mouse ovalbumin specific CD4+ T cell activation assessed as increase in IL-17A expression at 1 uM preincubated for 18 hrs with mouse BDMC cells in presence of ovalbumin followed by washout and further coincubated with CD4+ T cells and measured after 72 hrs; type: functional, cell-based; procedure, shortened: as §4
[24] = test system: PBMC; assay: Upregulation of Tbx21 gene transcription in human PBMC cells at 1 uM incubated for 18 hrs by KEGG analysis; type: functional, cell-based; procedure, shortened: as §5
[25] = test system: CD8-positive T cell; assay: Induction of mouse ovalbumin specific CD8-positive T cell activation assessed as increase in TNF expression at 1 uM preincubated for 18 hrs with mouse BDMC cells in presence of ovalbumin followed by washout and further coincubated with CD4+ T cells and measured after 72 hrs; type: functional, cell-based; procedure, shortened: as §4
[26] = test system: RAW-Blue; assay: Activation of NF-kappaB transcriptional activity in mouse RAW-Blue cells expressing NOD2 and TLR7 at 1 uM incubated for 18 hrs by quanti-blue/SEAP-based spectrophotometry analysis; type: cell-based; details: filed as activator
Procedure, shortened: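 RAW-Blue cells pretreated 1 h with NOD2 antagonist SG84 (5 μM), TLR7 antagonist M5049 (1 μM), both, or neither, then given compound or 0.1% DMSO vehicle; 18 h at 37 °C, 5% CO2 in growth medium without Normocin/Zeocin. Supernatant mixed with QUANTI-Blue for 2 h at 37 °C, SEAP read at 630 nm. Activity relative to vehicle; three independent experiments, mean ± SEM.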

[27] = test system: PBMC; assay: Upregulation of IL12A gene transcription in human PBMC cells at 1 uM incubated for 18 hrs by KEGG analysis; type: functional, cell-based; procedure, shortened: as §5
[28] = test system: PBMC; assay: Immunostimulatory activity in human PBMC cells assessed as increase in IL-1beta production at 1 uM incubated for 18 hrs by flow cytometry analysis; type: functional, cell-based; procedure, shortened: as §6
[29] = test system: MEC1; assay: Cytotoxicity against human MEC1 cells cocultured with human PBMC cells assessed as inhibition of cell proliferation at 0.01 to 1 uM incubated with PBMC cells for 18 hrs followed by co-incubation with MEC-1 cells for 4 hrs by SYTOX blue staining based flow cytometric analysis; type: functional; details: dose 0.01-1 µM; procedure, shortened: as §7
[30] = test system: Mus musculus; assay: Immuno-adjuvant activity in NIH/OlaHsd mouse assessed as increase in ovalbumin specific Th1 associated IgG2a production in sera at 50 ug, sc administered on day 0 and as booster dose on day 21 and 28 measured 7 days post last dose by ELISA; type: functional, organism-based; details: dose 50.0 µg, time 35.0 day
[31] = test system: PBMC; assay: Upregulation of IL-22 gene transcription in human PBMC cells at 1 uM incubated for 18 hrs by KEGG analysis; type: functional, cell-based; procedure, shortened: as §5
[32] = test system: PBMC; assay: Upregulation of IFN-gamma gene transcription in human PBMC cells at 1 uM incubated for 18 hrs by KEGG analysis; type: functional, cell-based; procedure, shortened: as §5
[33] = test system: CD8-positive T cell; assay: Induction of mouse ovalbumin specific CD8-positive T cell activation assessed as increase in IL-17A expression at 1 uM preincubated for 18 hrs with mouse BDMC cells in presence of ovalbumin followed by washout and further coincubated with CD4+ T cells and measured after 72 hrs; type: functional, cell-based; procedure, shortened: as §4
[34] = test system: PBMC; assay: Immunostimulatory activity in human PBMC cells assessed as increase in IL-10 production at 1 uM incubated for 18 hrs by flow cytometry analysis; type: functional, cell-based; procedure, shortened: as §6
[35] = test system: PBMC; assay: Immunostimulatory activity in human PBMC cells assessed as increase in IL-6 production at 1 uM incubated for 18 hrs by flow cytometry analysis; type: functional, cell-based; procedure, shortened: as §6
[36] = test system: Mus musculus; assay: Immuno-adjuvant activity in NIH/OlaHsd mouse assessed as increase in ovalbumin specific IgG production in sera at 50 ug, sc administered on day 0 and as booster dose on day 21 and 28 measured 7 days post last dose by ELISA; type: functional, organism-based; details: dose 50.0 µg, time 35.0 day
[37] = test system: PBMC; assay: Upregulation of CXCL11 gene transcription in human PBMC cells at 1 uM incubated for 18 hrs by KEGG analysis; type: functional, cell-based; procedure, shortened: as §5
[38] = test system: PBMC; assay: Immunostimulatory activity in human PBMC cells assessed as increase in IL-8 production at 1 uM incubated for 18 hrs by flow cytometry analysis; type: functional, cell-based; procedure, shortened: as §6
[39] = test system: CD4+ve Th; assay: Induction of mouse ovalbumin specific CD4+ T cell activation assessed as increase in IL-6 expression at 1 uM preincubated for 18 hrs with mouse BDMC cells in presence of ovalbumin followed by washout and further coincubated with CD4+ T cells and measured after 72 hrs; type: functional, cell-based; procedure, shortened: as §4

CCCCOc1nc(N)c2nc(O)n(Cc3ccc(C(=O)O)cc3)c2n1
Activity [1]: 1.7% | Activity [2]: 25.8% | Activity [3]: 0.05% | Activity [4]: 3.3% | Activity [5]: Non-Toxic | Activity [6]: Non-Toxic | Activity [7]: Non-Toxic | Activity [8]: 17.6%

CCCCOc1nc(N)c2nc(O)n(Cc3ccc(C(=O)NCCOCCNC(=O)CC[C@@H](NC(=O)[C@@H](NC(=O)CNC(=O)/C=C/c4ccc(O)c(OC)c4)C(C)C)C(=O)OCC)cc3)c2n1
Activity [9]: Active | Activity [10]: Active | Activity [1]: 4.7% | Activity [11]: Active | Activity [12]: Active | Activity [13]: Active | Activity [14]: Active | Activity [2]: 28.9% | Activity [15]: Active | Activity [16]: Active | Activity [3]: 4.5% | Activity [17]: Active | Activity [18]: Active | Activity [19]: Active | Activity [4]: 93% | Activity [20]: Active | Activity [21]: Active | Activity [22]: Active | Activity [23]: Active | Activity [5]: Non-Toxic | Activity [24]: Active | Activity [6]: Non-Toxic | Activity [7]: Non-Toxic | Activity [8]: 54.5% | Activity [25]: Active | Activity [26]: Active | Activity [27]: Active | Activity [28]: Active | Activity [29]: Active | Activity [30]: Active | Activity [31]: Active | Activity [32]: Active | Activity [33]: Active | Activity [34]: Active | Activity [35]: Active | Activity [36]: Active | Activity [37]: Active | Activity [38]: Active | Activity [39]: Active
